Test results as given in ChEMBL document CHEMBL1153534, “Design and synthesis of androgen receptor antagonists with bulky side chains for overcoming antiandrogen resistance” (J Med Chem, 2009).
Activity calls are given as the source filed them. The calls are words filed in the database; no cut-off is given here.

Columns and labels:
[1] = system: T1, Androgen receptor (Homo sapiens), P10275 [W742C]; assay: Activity in human PC3 cells expressing androgen receptor W741C mutant assessed as ARE-dependent transactivation at 0.1 uM after 24 hrs by luciferase reporter gene assay in absence of DHT; assay type: cell-based; details: PC-3
T1 sequence (whole entry): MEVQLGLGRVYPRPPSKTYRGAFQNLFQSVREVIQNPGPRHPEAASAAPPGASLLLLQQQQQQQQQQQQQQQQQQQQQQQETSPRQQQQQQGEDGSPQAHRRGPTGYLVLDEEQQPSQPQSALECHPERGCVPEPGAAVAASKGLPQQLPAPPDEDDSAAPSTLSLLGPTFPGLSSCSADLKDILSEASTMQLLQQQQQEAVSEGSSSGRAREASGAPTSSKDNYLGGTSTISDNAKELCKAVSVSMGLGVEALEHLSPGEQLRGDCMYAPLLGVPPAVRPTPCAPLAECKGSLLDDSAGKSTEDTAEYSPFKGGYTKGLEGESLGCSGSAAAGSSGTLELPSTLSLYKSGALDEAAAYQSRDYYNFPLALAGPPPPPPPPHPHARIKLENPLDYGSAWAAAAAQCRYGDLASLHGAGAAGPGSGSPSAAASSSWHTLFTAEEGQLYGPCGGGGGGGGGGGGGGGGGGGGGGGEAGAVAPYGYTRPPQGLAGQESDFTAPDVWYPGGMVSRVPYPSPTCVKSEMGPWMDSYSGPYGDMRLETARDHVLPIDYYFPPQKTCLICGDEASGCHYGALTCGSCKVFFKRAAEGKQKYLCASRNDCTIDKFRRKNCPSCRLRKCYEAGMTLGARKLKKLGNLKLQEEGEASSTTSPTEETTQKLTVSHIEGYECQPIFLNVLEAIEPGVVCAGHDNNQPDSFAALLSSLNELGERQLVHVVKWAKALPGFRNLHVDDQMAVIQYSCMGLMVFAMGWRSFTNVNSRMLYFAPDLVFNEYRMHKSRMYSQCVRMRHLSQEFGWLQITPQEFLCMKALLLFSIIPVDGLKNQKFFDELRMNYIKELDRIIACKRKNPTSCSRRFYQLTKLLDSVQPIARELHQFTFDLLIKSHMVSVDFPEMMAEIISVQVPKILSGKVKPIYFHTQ
Summary of the method: (§1)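 PC-3 cells, which lack endogenous AR, transiently transfected with plasmids expressing human AR (WT, T877A, W741C or H874Y) plus an ARE-driven MMTV-luc reporter. Cells were treated with or without 0.1 nM DHT. Firefly luciferase was standardized to a Renilla control and normalized to the 0.1 nM DHT signal. Mean ± sd.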

PC-3 = assay: Activity in human PC3 cells expressing androgen receptor H874Y mutant assessed as ARE-dependent transactivation at 0.1 uM after 24 hrs by luciferase reporter gene assay in absence of DHT; assay type: cell-based; summary of the method: as §1

- Activity [1]: inactive
Compound: COc1cc(/C=C(\C(=O)/C=C/C2=C(C)CCCC2(C)C)C(=O)/C=C/c2ccc(O)c(OC)c2)ccc1O
- Activity (PC-3): inactive
